Source: ChEMBL document CHEMBL1154686, “Pyrazoline bearing benzimidazoles: search for anticancer agent” (2010)

Key:
Type in all cases: functional
[1] = system: UACC-257; assay: Growth inhibition of human UACC257 cells after 48 hrs by SRB assay; conditions: UACC-257, 48 h
Summary of the method: (§1)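 NCI 60-cell panel, five-dose format: cells plated at 5,000–40,000/well by doubling time, preincubated 24 h at 37 °C, 5% CO2; time-zero plates TCA-fixed. Compound dissolved in DMSO, five concentrations (0.01, 0.1, 1, 10, 100 µM) plus control, 48 h. Cells fixed with cold TCA, stained with 0.4% SRB in 1% acetic acid, bound dye solubilized in 10 mM trizma base, absorbance at 515 nm. GI50 taken from [(Ti–Tz)/(C–Tz)]×100 = 50.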

[2] = system: SK-MEL-5; assay: Growth inhibition of human SK-MEL-5 cells after 48 hrs by SRB assay; conditions: SK-MEL-5, 48 h
Summary of the method: (§2)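 NCI-60 panel protocol with adherent lines. Cells were seeded at 5,000–40,000 cells/well, depending on doubling time, and pre-incubated 24 h at 37 °C, 5% CO₂. Time-zero plates were TCA-fixed at drug addition. Drugs were dissolved in DMSO and exposed for 48 h. Cells were fixed with cold TCA (final 10%) for 60 min at 4 °C, stained with 0.4% SRB in 1% acetic acid for 10 min, solubilized with 10 mM trizma base, and read at A515.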

[3] = system: HOP-92; assay: Growth inhibition of human HOP92 cells after 48 hrs by SRB assay; conditions: HOP-92, 48 h; summary of the method: as §2
[4] = system: K562; assay: Growth inhibition of human K562 cells after 48 hrs by SRB assay; conditions: K562, 48 h
Summary of the method: (§3)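 Suspension leukemia lines were run in the NCI-60 SRB format. Cells were plated at 5,000–40,000 cells/well and pre-incubated 24 h at 37 °C, 5% CO₂, with time-zero plates fixed at drug addition. Drug exposure in DMSO-derived dilutions lasted 48 h. Settled cells were fixed with 80% TCA (final 16%), stained with 0.4% SRB, solubilized in 10 mM trizma base, and read at 515 nm. Percent growth was taken relative to the time-zero and control readings.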

[5] = system: RPMI-8226; assay: Growth inhibition of human RPMI8226 cells after 48 hrs by SRB assay; conditions: RPMI-8226, 48 h; summary of the method: as §3
[6] = system: HT-29; assay: Growth inhibition of human HT-29 cells after 48 hrs by SRB assay; conditions: HT-29, 48 h; summary of the method: as §2
[7] = system: SF-539; assay: Growth inhibition of human SF539 cells after 48 hrs by SRB assay; conditions: SF-539, 48 h; summary of the method: as §2
[8] = system: MDA-MB-435; assay: Growth inhibition of human MDA-MB-435 cells after 48 hrs by SRB assay; conditions: MDA-MB-435, 48 h; summary of the method: as §2
[9] = system: TK-10; assay: Growth inhibition of human TK10 cells after 48 hrs by SRB assay; conditions: TK-10, 48 h; summary of the method: as §1
[10] = system: RXF 393; assay: Growth inhibition of human […] cells after 48 hrs by SRB assay; conditions: RXF 393, 48 h; summary of the method: as §2
[11] = system: HCT-116; assay: Growth inhibition of human HCT116 cells after 48 hrs by SRB assay; conditions: HCT-116, 48 h; summary of the method: as §2
[12] = system: Malme-3M; assay: Growth inhibition of human MALME-3M cells after 48 hrs by SRB assay; summary of the method: as §2
[13] = system: SN12C; assay: Growth inhibition of human SN12C cells after 48 hrs by SRB assay; summary of the method: as §2
[14] = system: HOP-62; assay: Growth inhibition of human HOP62 cells after 48 hrs by SRB assay; conditions: HOP-62, 48 h; summary of the method: as §2
[15] = system: SW-620; assay: Growth inhibition of human SW620 cells after 48 hrs by SRB assay; conditions: SW-620, 48 h; summary of the method: as §1
[16] = system: COLO 205; assay: Growth inhibition of human COLO205 cells after 48 hrs by SRB assay; conditions: COLO 205, 48 h; summary of the method: as §2
[17] = system: SNB-75; assay: Growth inhibition of human SNB75 cells after 48 hrs by SRB assay; conditions: SNB-75, 48 h; summary of the method: as §2
[18] = system: SK-OV-3; assay: Growth inhibition of human SKOV3 cells after 48 hrs by SRB assay; conditions: SK-OV-3, 48 h; summary of the method: as §2
[19] = system: OVCAR-5; assay: Growth inhibition of human OVCAR5 cells after 48 hrs by SRB assay; conditions: OVCAR-5, 48 h; summary of the method: as §2
[20] = system: CAKI-1; assay: Growth inhibition of human Caki1 cells after 48 hrs by SRB assay; conditions: CAKI-1, 48 h; summary of the method: as §2
[21] = system: UO-31; assay: Growth inhibition of human UO31 cells after 48 hrs by SRB assay; conditions: UO-31, 48 h; summary of the method: as §1
[22] = system: PC-3; assay: Growth inhibition of human PC3 cells after 48 hrs by SRB assay; conditions: PC-3, 48 h; summary of the method: as §2
[23] = system: DU-145; assay: Growth inhibition of human DU145 cells after 48 hrs by SRB assay; conditions: DU-145, 48 h; summary of the method: as §2
[24] = system: SNB-19; assay: Growth inhibition of human SNB19 cells after 48 hrs by SRB assay; conditions: SNB-19, 48 h; summary of the method: as §2
[25] = system: UACC-62; assay: Growth inhibition of human UACC62 cells after 48 hrs by SRB assay; conditions: UACC-62, 48 h; summary of the method: as §1
[26] = system: A549; assay: Growth inhibition of human A549 cells after 48 hrs by SRB assay; conditions: A549, 48 h; summary of the method: as §2
[27] = read-out: LC50 (the source's name)

COc1ccc(C2CC(c3nc4ccccc4[nH]3)=NN2c2ccccc2)cc1OC (stereo not drawn)
GI50 [1]: 77.1 µM
TGI [1]: > 100 µM
CC50 [1, 27]: > 100 µM
GI50 [2]: 2.62 µM
TGI [2]: 15.1 µM
CC50 [2, 27]: 67.6 µM
GI50 [3]: 3.89 µM
TGI [3]: > 100 µM
CC50 [3, 27]: > 100 µM
GI50 [4]: > 100 µM
TGI [4]: > 100 µM
CC50 [4, 27]: > 100 µM
GI50 [5]: 2.76 µM
TGI [5]: 10.3 µM
CC50 [5, 27]: 76.6 µM
GI50 [6]: 9.91 µM
TGI [6]: 24.7 µM
CC50 [6, 27]: 61.4 µM
GI50 [7]: 15 µM
TGI [7]: 38.6 µM
CC50 [7, 27]: 99.5 µM
GI50 [8]: 4.15 µM
TGI [8]: > 100 µM
CC50 [8, 27]: > 100 µM
GI50 [9]: 15.7 µM
TGI [9]: 65.9 µM
CC50 [9, 27]: > 100 µM
GI50 [10]: 13.4 µM
TGI [10]: 36.1 µM
CC50 [10, 27]: 97 µM
GI50 [11]: 3.94 µM
TGI [11]: 16.5 µM
CC50 [11, 27]: 49.8 µM
GI50 [12]: 7.47 µM
TGI [12]: 92.7 µM
CC50 [12, 27]: > 100 µM
GI50 [13]: 17.3 µM
TGI [13]: > 100 µM
CC50 [13, 27]: > 100 µM
GI50 [14]: 19.9 µM
TGI [14]: > 100 µM
CC50 [14, 27]: > 100 µM
GI50 [15]: 6.45 µM
TGI [15]: 23.3 µM
CC50 [15, 27]: 65.7 µM
GI50 [16]: 9.88 µM
TGI [16]: 33.2 µM
CC50 [16, 27]: > 100 µM
GI50 [17]: 11 µM
TGI [17]: 47.4 µM
CC50 [17, 27]: > 100 µM
GI50 [18]: 33.1 µM
TGI [18]: > 100 µM
CC50 [18, 27]: > 100 µM
GI50 [19]: 26.7 µM
TGI [19]: > 100 µM
CC50 [19, 27]: > 100 µM
GI50 [20]: 3.6 µM
TGI [20]: 24.7 µM
CC50 [20, 27]: > 100 µM
GI50 [21]: 2.2 µM
TGI [21]: 39.8 µM
CC50 [21, 27]: > 100 µM
GI50 [22]: 6.27 µM
TGI [22]: 49 µM
CC50 [22, 27]: > 100 µM
GI50 [23]: 33.1 µM
TGI [23]: > 100 µM
CC50 [23, 27]: > 100 µM
GI50 [24]: 26.6 µM
TGI [24]: > 100 µM
CC50 [24, 27]: > 100 µM
GI50 [25]: 2.59 µM
TGI [25]: > 100 µM
CC50 [25, 27]: > 100 µM
GI50 [26]: 17.1 µM
TGI [26]: > 100 µM
CC50 [26, 27]: > 100 µM
